Among the data in ChEMBL document CHEMBL1145729, “MMPs inhibitors: new succinylhydroxamates with selective inhibition of MMP-2 over MMP-3” (Bioorg Med Chem Lett, 2003) are IC50 and Selectivity values, retold here.

Several values for one entry are separate records, joined by “and”; a condition that tells them apart may be missing. Equal values may be shown once.

The target of test [1] is T1, Stromelysin-1 (Homo sapiens, UniProt P08254). Briefly: Inhibition of human matrix metalloprotease-3. In short, it runs like this: (§1)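 Fluorogenic peptide cleavage assay with substrate Mca-Pro-Leu-Gly-Leu-Dpa-Ala-Arg-NH2. The enzyme was truncated recombinant MMP-3 lacking the PEX and pro domains, used instead of activated pro-MMP-3 because activation of the proenzyme was not reproducible.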
T1 sequence (P08254 whole entry, the tested form may be a part): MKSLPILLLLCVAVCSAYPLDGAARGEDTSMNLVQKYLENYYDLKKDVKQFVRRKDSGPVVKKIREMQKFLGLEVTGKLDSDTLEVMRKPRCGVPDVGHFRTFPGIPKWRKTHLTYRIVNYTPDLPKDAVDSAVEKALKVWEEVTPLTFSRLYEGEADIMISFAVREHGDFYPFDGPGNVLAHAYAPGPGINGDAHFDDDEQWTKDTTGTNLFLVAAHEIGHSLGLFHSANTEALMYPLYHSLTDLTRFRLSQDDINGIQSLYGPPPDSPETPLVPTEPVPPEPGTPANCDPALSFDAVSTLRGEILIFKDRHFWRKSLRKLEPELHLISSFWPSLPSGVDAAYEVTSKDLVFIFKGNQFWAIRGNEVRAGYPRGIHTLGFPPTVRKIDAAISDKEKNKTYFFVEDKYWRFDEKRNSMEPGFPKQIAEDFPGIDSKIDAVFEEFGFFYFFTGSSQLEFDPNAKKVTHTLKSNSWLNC

Test [2] deals with Matrix metalloproteinase (2 and 3) (Homo sapiens) (UniProt P08254+P08253). Briefly: Selectivity ratio for Matrix metalloprotease-2 over Matrix metalloprotease-3 (IC50). Format: protein assay.
Chain of Matrix metalloproteinase (2 and 3) (Homo sapiens) (P08253 whole entry, looked up): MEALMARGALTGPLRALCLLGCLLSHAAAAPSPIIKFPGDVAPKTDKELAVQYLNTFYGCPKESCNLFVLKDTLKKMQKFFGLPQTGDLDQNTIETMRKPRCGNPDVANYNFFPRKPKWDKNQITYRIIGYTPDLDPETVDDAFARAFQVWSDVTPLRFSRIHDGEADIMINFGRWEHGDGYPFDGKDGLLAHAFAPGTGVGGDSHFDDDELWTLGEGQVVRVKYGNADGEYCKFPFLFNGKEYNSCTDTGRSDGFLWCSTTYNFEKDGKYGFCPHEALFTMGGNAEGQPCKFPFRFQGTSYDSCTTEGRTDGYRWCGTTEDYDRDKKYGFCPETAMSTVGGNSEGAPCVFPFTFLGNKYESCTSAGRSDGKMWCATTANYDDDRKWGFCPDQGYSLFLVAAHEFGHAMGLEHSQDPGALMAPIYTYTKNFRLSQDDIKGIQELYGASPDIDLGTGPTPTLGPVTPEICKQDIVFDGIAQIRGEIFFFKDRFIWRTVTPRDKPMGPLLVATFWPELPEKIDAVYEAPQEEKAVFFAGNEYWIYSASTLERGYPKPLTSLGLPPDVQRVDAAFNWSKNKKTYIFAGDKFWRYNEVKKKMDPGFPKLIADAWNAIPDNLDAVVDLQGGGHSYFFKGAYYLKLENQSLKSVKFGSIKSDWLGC
Chain of Matrix metalloproteinase (2 and 3) (Homo sapiens) (P08254 whole entry, looked up): as the sequence (P08254 whole entry, the tested form may be a part) above
For test [3], the target named is T2, 72 kDa type IV collagenase (Homo sapiens, UniProt P08253). Briefly: Inhibition of human matrix metalloprotease-2.
T2 sequence (P08253 whole entry): as the sequence (P08253 whole entry, looked up) above
Test [4] deals with T2, 72 kDa type IV collagenase. Briefly: Inhibition of human matrix metalloprotease-2 (inactive). In short, it runs like this:
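Fluorogenic peptide cleavage assay with substrate Mca-Pro-Leu-Gly-Leu-Dpa-Ala-Arg-NH2. The enzyme was recombinant pro-MMP-2 activated with APMA.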

Test [5] has as its target T1, Stromelysin-1. The test can be described thus: Inhibition of human matrix metalloprotease-3 (inactive). In short, it runs like this:
as §1

As for `CNC(=O)[C@H](Cc1c[nH]c2ccccc12)NC(=O)[C@@H](CC(=O)NO)CC(C)C` [ILOMASTAT], at Stromelysin-1 [1], the IC50 turned out to be 0.191 nM.
For `CNC(=O)C(Cc1c(CCN(C)C)[nH]c2ccccc12)NC(=O)/C(=C/C(C)C)CC(=O)NO` (centres undefined), the Selectivity in test [2] stood at 116. The results for the IC50 (in test [3]; at Stromelysin-1 [1]) were 5.73 nM and 665 nM, respectively.
The corresponding values for `CCOC(=O)[C@H](Cc1c[nH]c2ccccc12)NC(=O)/C(=C/C(C)C)CC(=O)NO` are 392, 5.97 nM and 2340 nM.
`CNC(=O)[C@H](Cc1c[nH]c2ccccc12)NC(=O)/C(=C/C(C)C)CC(=O)NO` [listing 1 of 3 here]: the half-maximal inhibitory concentration (IC50) in test [3] was found to be 1.3 nM; on Stromelysin-1 [1], 179 nM.
As for `CNC(=O)[C@H](Cc1c[nH]c2ccccc12)NC(=O)/C(=C/C(C)C)CC(=O)OC`, the IC50 result (in test [4]; on Stromelysin-1 [5]) was “Not Active” each time.
In the case of `CNC(=O)[C@H](Cc1c[nH]c2ccccc12)NC(=O)/C(=C/C(C)C)CC(=O)NO` [listing 2 of 3 here], the IC50 in test [3] was determined as 19.6 nM; against Stromelysin-1 [1], 910 nM.
In the case of `CNC(=O)[C@H](Cc1c[nH]c2ccccc12)NC(=O)/C(=C/C(C)C)CC(=O)NO` [listing 3 of 3 here], the Selectivity in test [2] was 138 and 46.

The term IC50 denotes the concentration needed to halve the response being measured.
